From ChEMBL document CHEMBL4406821, “Novel dual inhibitors targeting CDK4 and VEGFR2 synergistically suppressed cancer progression and angiogenesis” (Eur J Med Chem, 2019)
Activity calls are given as the source filed them. The calls are words filed in the database; no cut-off is given here.

Legend:
[1] = molecular target: Dual specificity mitogen-activated protein kinase kinase 4 (Mus musculus) (UniProt P47809); assay: Inhibition of recombinant mouse MKK4 (34 to end residues) at 1 uM using unactive JNK1a1 as substrate incubated for 40 mins in presence of [gamma-33P]-ATP by scintillation counting method relative to control
Chain of Dual specificity mitogen-activated protein kinase kinase 4 (Mus musculus) (P47809 whole entry): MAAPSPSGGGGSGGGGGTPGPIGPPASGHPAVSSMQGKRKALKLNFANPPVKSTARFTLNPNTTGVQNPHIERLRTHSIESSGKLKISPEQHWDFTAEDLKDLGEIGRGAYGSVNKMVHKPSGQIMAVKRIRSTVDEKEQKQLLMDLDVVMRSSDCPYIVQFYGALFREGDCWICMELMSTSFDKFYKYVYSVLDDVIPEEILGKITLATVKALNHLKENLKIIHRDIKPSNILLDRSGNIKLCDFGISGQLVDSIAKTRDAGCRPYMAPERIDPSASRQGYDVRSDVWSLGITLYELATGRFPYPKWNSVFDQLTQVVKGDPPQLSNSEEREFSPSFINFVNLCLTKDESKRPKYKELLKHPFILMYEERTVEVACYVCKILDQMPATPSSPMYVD

[2] = molecular target: Protein kinase C beta type (Homo sapiens) (UniProt P05771); assay: Inhibition of recombinant human PKCbeta2 (2 to end residues) at 1 uM using histone H1 as substrate incubated for 40 mins in presence of [gamma-33P]-ATP by scintillation counting method relative to control
Chain of Protein kinase C beta type (Homo sapiens) (P05771 2-671 limits assumed): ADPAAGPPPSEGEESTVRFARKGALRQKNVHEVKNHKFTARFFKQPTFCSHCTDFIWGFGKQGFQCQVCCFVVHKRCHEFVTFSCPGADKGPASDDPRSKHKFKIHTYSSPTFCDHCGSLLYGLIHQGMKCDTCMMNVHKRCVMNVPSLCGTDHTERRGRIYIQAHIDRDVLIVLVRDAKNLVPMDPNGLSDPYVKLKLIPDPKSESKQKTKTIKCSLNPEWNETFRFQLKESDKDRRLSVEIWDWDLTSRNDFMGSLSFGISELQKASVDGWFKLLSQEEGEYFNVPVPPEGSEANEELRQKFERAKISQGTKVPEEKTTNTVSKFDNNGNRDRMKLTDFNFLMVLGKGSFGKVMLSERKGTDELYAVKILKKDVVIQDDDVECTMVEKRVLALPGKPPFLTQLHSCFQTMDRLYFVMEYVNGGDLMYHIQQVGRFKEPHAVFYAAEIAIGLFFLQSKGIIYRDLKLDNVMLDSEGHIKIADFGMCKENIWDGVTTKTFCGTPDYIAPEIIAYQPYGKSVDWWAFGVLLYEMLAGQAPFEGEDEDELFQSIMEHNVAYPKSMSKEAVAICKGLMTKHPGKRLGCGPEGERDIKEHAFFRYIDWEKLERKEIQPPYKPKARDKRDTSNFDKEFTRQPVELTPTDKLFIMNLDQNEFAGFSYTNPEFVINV

[3] = molecular target: DNA-dependent protein kinase catalytic subunit (Homo sapiens) (UniProt P78527); assay: Inhibition of recombinant human full length DNA-PK at 1 uM using GST-cMyc-p53 as substrate incubated for 40 mins in presence of [gamma-33P]-ATP by scintillation counting method relative to control
[4] = molecular target: Serine/threonine-protein kinase ULK1 (Homo sapiens) (UniProt O75385); assay: Inhibition of recombinant human ULK1 (1 to 314 residues) at 1 uM using casein as substrate incubated for 40 mins in presence of [gamma-33P]-ATP by scintillation counting method relative to control
Summary of the method: (§1)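 Tested at a single 1 uM in an outsourced commercial kinase-profiling panel, read as percent inhibition. Each value is the mean of two independent experiments.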

[5] = molecular target: Ephrin type-A receptor 1 (Homo sapiens) (UniProt P21709); assay: Inhibition of recombinant human EPhA1 (568 to end residues) at 1 uM using KKKSPGEYVNIEFG as substrate incubated for 40 mins in presence of [gamma-33P]-ATP by scintillation counting method relative to control
[6] = molecular target: Calcium/calmodulin-dependent protein kinase type 1G (Homo sapiens) (UniProt Q96NX5); assay: Inhibition of recombinant full length human CAMKIgamma at 1 uM using KKLRRTLSFAEPG as substrate incubated for 40 mins in presence of [gamma-33P]-ATP by scintillation counting method relative to control
Summary of the method: (§2)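 Kinase panel profiling at 1 μM performed by Eurofins KinaseProfiler; percent inhibition reported as mean of two independent experiments.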

[7] = molecular target: PI3-kinase p110-alpha/p85-alpha (Homo sapiens) (UniProt P27986+P42336); assay: Inhibition of recombinant human full length PI3K p110alpha/p85alpha at 1 uM using phosphatidylinositol 4,5-bisphosphate as substrate incubated for 40 mins in presence of [gamma-33P]-ATP by scintillation counting method relative to control; assay type: protein-complex assay
[8] = molecular target: SNF-related serine/threonine-protein kinase (Homo sapiens) (UniProt Q9NRH2); assay: Inhibition of recombinant human SNRK (1 to 505 residues) at 1 uM using KKLRRTLSFAEPG as substrate incubated for 40 mins in presence of [gamma-33P]-ATP by scintillation counting method relative to control; summary of the method: as §1
Chain of SNF-related serine/threonine-protein kinase (Homo sapiens) (Q9NRH2 whole entry, the tested form may be a part): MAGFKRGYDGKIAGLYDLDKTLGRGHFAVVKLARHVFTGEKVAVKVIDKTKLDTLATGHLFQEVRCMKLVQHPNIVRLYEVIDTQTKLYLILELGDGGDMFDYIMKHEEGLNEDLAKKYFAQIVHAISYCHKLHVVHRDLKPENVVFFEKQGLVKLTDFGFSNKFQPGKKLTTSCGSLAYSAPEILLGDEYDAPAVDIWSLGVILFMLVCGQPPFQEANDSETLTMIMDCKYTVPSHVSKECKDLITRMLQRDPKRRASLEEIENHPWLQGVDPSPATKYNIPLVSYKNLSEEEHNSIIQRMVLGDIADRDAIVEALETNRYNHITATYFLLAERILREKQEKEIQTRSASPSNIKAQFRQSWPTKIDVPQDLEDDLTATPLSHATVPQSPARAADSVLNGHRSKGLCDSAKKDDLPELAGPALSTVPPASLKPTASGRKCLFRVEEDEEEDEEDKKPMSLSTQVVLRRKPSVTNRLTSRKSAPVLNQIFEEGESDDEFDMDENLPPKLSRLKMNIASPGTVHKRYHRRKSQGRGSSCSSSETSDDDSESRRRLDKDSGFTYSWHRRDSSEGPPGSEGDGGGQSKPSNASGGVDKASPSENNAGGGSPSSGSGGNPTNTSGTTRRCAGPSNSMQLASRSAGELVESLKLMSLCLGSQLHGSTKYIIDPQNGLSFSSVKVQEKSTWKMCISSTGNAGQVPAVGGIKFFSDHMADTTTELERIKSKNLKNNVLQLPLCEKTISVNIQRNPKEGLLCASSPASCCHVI

[9] = molecular target: cGMP-dependent protein kinase 1 (Homo sapiens) (UniProt Q13976); assay: Inhibition of recombinant human full length PKG1beta at 1 uM using RRRLSFAEPG as substrate incubated for 40 mins in presence of [gamma-33P]-ATP by scintillation counting method relative to control
[10] = Volume of distribution in Sprague-Dawley rat at 10 mg/kg, iv by HPLC-MS analysis; assay type: ADME, organism-based; settings: in vivo
[11] = molecular target: Ribosomal protein S6 kinase alpha-2 (Homo sapiens) (UniProt Q15349); assay: Inhibition of recombinant human full length RSK3 at 1 uM using KKKNRTLSVA as substrate incubated for 40 mins in presence of [gamma-33P]-ATP by scintillation counting method relative to control
[12] = Toxicity in NOD/SCID BALB/c mouse xenografted with human SiHa cells assessed as toxic effects in brain at 40 mg/kg, po administered for 48 hrs by hematoxylin and eosin staining method; assay type: organism-based; settings: in vivo
[13] = molecular target: Protein-tyrosine kinase 2-beta (Homo sapiens) (UniProt Q14289); assay: Inhibition of recombinant human full length PYK2 at 1 uM using poly(Glu, Tyr) 4:1 as substrate incubated for 40 mins in presence of [gamma-33P]-ATP by scintillation counting method relative to control
Chain of Protein-tyrosine kinase 2-beta (Homo sapiens) (Q14289 whole entry, looked up): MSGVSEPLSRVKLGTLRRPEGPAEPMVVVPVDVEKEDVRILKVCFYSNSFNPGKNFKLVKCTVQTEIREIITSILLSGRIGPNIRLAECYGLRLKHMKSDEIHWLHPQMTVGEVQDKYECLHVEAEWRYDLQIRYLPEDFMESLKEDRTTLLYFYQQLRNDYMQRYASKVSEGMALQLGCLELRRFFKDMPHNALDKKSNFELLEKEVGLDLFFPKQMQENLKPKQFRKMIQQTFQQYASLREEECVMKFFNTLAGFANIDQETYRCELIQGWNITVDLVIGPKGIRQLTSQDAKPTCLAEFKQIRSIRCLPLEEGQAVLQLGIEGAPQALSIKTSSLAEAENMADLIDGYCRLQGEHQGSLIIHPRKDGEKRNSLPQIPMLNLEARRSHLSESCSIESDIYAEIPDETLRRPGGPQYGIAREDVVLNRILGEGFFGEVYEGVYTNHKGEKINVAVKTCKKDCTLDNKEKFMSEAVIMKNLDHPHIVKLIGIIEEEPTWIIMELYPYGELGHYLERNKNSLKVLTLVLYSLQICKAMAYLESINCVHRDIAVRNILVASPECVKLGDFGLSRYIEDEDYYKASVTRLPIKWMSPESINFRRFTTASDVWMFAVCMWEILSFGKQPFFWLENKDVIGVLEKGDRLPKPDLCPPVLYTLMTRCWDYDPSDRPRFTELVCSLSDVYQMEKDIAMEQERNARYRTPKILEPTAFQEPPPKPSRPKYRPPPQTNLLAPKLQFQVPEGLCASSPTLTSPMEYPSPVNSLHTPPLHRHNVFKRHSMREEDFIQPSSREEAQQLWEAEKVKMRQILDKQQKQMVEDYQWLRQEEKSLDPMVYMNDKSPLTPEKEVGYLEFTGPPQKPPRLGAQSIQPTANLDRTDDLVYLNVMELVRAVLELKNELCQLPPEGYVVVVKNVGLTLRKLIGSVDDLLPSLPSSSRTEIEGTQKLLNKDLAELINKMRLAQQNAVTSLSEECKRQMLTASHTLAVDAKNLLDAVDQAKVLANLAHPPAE

[14] = molecular target: Protein kinase C gamma type (Homo sapiens) (UniProt P05129); assay: Inhibition of recombinant human full length PKCgamma at 1 uM using histone H1 as substrate incubated for 40 mins in presence of [gamma-33P]-ATP by scintillation counting method relative to control
[15] = molecular target: NUAK family SNF1-like kinase 1 (Homo sapiens) (UniProt O60285); assay: Inhibition of recombinant human ARK5 (2 to end residues) at 1 uM using KKKVSRSGLYRSP as substrate incubated for 40 mins in presence of [gamma-33P]-ATP by scintillation counting method relative to control; summary of the method: as §2
Chain of NUAK family SNF1-like kinase 1 (Homo sapiens) (O60285 whole entry): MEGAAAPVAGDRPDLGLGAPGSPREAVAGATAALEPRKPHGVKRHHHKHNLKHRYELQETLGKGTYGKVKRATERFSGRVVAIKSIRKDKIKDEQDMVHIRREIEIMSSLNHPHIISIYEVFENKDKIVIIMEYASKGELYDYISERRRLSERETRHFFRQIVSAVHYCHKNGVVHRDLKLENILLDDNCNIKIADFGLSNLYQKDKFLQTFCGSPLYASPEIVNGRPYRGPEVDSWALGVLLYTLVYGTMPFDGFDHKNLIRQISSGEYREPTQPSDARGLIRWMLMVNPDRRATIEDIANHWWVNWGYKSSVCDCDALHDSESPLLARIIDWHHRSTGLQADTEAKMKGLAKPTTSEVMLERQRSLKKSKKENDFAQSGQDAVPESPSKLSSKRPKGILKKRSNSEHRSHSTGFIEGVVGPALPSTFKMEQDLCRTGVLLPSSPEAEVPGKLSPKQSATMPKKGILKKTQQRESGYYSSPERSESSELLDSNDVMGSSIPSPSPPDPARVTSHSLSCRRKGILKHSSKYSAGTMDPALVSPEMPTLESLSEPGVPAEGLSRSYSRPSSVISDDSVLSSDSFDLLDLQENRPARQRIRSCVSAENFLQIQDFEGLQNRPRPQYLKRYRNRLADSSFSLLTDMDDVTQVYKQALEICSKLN

[16] = system: HeLa; assay: Inhibition of colony formation in human HeLa cells at 40 to 80 nM incubated for 5 days by crystal violet staining based light microscopy; assay type: functional, cell-based
Summary of the method: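 4 × 10^3 cells per well were cultured with graded concentrations for 5 days. Cells were then fixed with 20% methanol, stained with 0.5% crystal violet and photographed by light microscopy.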

[17] = molecular target: Platelet-derived growth factor receptor beta (Homo sapiens) (UniProt P09619); assay: Inhibition of recombinant human PDGFRbeta (557 to end residues) at 1 uM using poly(Glu, Tyr) 4:1 as substrate incubated for 40 mins in presence of [gamma-33P]-ATP by scintillation counting method relative to control
[18] = molecular target: Tyrosine-protein kinase Yes (Homo sapiens) (UniProt P07947); assay: Inhibition of recombinant human full length YES at 1 uM using poly(Glu, Tyr) 4:1 as substrate incubated for 40 mins in presence of [gamma-33P]-ATP by scintillation counting method relative to control
[19] = system: MDA-MB-231; assay: Induction of apoptosis in human MDA-MB-231 cells assessed as increase in early apoptotic cells at 20 to 40 nM incubated for 48 hrs by annexin V FITC and propidium iodide staining based flow cytometry; assay type: functional, cell-based
Summary of the method: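 Cells were treated for 48 h, stained with FITC Annexin V and PI, and analyzed by flow cytometry to count early and late apoptotic cells.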

[20] = molecular target: Ephrin type-A receptor 2 (Homo sapiens) (UniProt P29317); assay: Inhibition of recombinant human EPhA2 (596 to 900 residues) at 1 uM using poly(Glu, Tyr) 4:1as substrate incubated for 40 mins in presence of [gamma-33P]-ATP by scintillation counting method relative to control
[21] = molecular target: Protein kinase C epsilon type (Homo sapiens) (UniProt Q02156); assay: Inhibition of recombinant human PKCepsilon (2 to end residues) at 1 uM using ERMRPRKRQGSVRRRV as substrate incubated for 40 mins in presence of [gamma-33P]-ATP by scintillation counting method relative to control
Chain of Protein kinase C epsilon type (Homo sapiens) (Q02156 whole entry): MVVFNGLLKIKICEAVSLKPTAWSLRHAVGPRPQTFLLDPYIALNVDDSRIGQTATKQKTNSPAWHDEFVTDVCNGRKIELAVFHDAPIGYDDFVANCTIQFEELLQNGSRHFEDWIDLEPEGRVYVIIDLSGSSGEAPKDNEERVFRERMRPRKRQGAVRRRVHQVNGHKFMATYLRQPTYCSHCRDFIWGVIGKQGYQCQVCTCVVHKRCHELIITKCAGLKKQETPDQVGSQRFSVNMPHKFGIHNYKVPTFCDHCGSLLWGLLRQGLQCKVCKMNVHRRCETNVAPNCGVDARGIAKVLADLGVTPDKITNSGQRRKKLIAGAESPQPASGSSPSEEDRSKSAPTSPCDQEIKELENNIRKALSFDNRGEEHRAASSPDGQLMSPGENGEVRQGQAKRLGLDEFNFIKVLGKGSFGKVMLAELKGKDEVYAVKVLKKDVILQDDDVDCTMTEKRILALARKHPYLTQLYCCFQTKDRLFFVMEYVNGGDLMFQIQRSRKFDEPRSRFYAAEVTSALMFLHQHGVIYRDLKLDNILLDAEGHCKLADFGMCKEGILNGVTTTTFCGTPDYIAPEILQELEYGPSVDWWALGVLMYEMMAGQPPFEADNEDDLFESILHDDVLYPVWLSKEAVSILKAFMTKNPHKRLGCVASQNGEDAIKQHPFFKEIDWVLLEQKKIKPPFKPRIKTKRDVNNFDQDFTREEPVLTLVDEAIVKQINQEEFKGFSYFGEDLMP

[22] = molecular target: Serine/threonine-protein kinase BRSK2 (Homo sapiens) (UniProt Q8IWQ3); assay: Inhibition of recombinant human BRSK2 (2 to end residues) at 1 uM using KKLNRTLSFAEPG as substrate incubated for 40 mins in presence of [gamma-33P]-ATP by scintillation counting method relative to control; summary of the method: as §2

SMILES: Cc1ccc(NC(=O)C2(C(=O)Nc3ccc(Nc4ncc(F)c(-c5cc(F)c6nc(C)n(C(C)C)c6c5)n4)cc3)CC2)cc1
- inhibition [1]: 12%
- inhibition [2]: 47%
- inhibition [3]: 3%
- inhibition [4]: 0%
- inhibition [5]: 73%
- inhibition [6]: 5%
- inhibition [7]: 7%
- inhibition [8]: 0%
- inhibition [9]: 45%
- Vd [10]: 2 L/kg
- inhibition [11]: 26%
- Activity [12]: Non-Toxic
- inhibition [13]: 73%
- inhibition [14]: 23%
- inhibition [15]: 69%
- inhibition [16]: Active
- inhibition [17]: 6%
- inhibition [18]: 31%
- Activity [19]: Active
- inhibition [20]: 61%
- inhibition [21]: 16%
- inhibition [22]: 54%
